The results in this text go back to the array DNA melting data of Ke et al. (doi:10.1101/2024.01.08.574731).

The nature of series [1]: melting temperature; fluorescence melt of hairpins on a sequencing array, two-state fit, raised by 9.35 °C to match UV melts. The conditions noted are these: sodium 0.088 M. The method in brief:
(§1)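 Hairpins were imaged by Cy3 fluorescence on a sequenced MiSeq flow cell with annealed Cy3 and quencher oligos, in 50 mM Na-HEPES pH 8.0, 25 mM NaCl, in 2.5 °C steps up to 60 °C. Bootstrapped two-state fits of normalised signals gave melting temperature and folding enthalpy. Four replicates were combined by inverse variance, and fitted temperatures were raised by 9.35 °C to match UV melts.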

Series [2] in a line: folding enthalpy; higher = less favourable; fluorescence melt of hairpins on a sequencing array, two-state fit. The settings on record: sodium 0.088 M. The method in brief:
as §1

In the case of CGTAACGGAAACGTGACG (((.(((....))).))), the Tm in series [1] was 49.6 °C. Further, in series [2], the folding enthalpy is -47 kcal/mol.
For CGTAATCGGAAACGAACG (((..(((....)))))) the same measures were 20.9 °C and -7.75 kcal/mol.
On to CGTACGGAAACGTAACG ((((((....))).))), for which the Tm in series [1] turned out to be 45.3 °C. For the same sequence, in series [2], the folding enthalpy is -28.7 kcal/mol.
For CGTACGGAAACGTCAACG ((((((....)))..))), in that order: 32.2 °C and -13.5 kcal/mol.
Consider CGTACGGAAACGTTTACG ((((((....)))..))), for which, in series [1], the Tm amounted to 37.3 °C. In series [2], the folding enthalpy is -16 kcal/mol.
With CGTAGCGGAAACGCCACG (((.(((....))).))), in series [1], the Tm was 46.9 °C. Moreover, the folding enthalpy in series [2] was -32 kcal/mol.
With CGTATGAAAATACG (((((....))))), the Tm in series [1] is 47.4 °C. In addition, the folding enthalpy in series [2] was -24.1 kcal/mol.
In the case of CGTCACCGGAAACGGACG (((..(((....)))))), the Tm in series [1] is 36.4 °C. Further, in series [2], the folding enthalpy is -21.6 kcal/mol.
For the sequence CGTCCACGGAAACGTACG (((..(((....)))))), in series [1], the Tm came out at 28.5 °C. In series [2], the folding enthalpy was -15.7 kcal/mol.
For CGTCCGGAAACGGATACG ((((((....)))..))) the same measures were 40 °C and -18.1 kcal/mol.
For CGTCCGGAAACGGGCACG ((((((....)))..))) the same measures were 38.9 °C and -12.4 kcal/mol.
For CGTCCGGAAACGGGTACG ((((((....)))..))), in that order: 42.4 °C and -25 kcal/mol.
With CGTCCGGAAACGGTAACG ((((((....)))..))), the Tm in series [1] stood at 37.8 °C. The folding enthalpy in series [2] was -25.1 kcal/mol.
For CGTCGACGGAAACGTACG (((..(((....)))))) the same measures were 38.1 °C and -20.2 kcal/mol.
As to CGTGCGGAAACGCCACG ((((((....))).))), the Tm in series [1] stood at 53.8 °C. Further, in series [2], the folding enthalpy is -25.4 kcal/mol.
For CGTGCGGAAACGCCTACG ((((((....)))..))) the same measures were 39.1 °C and -15.3 kcal/mol.
As for CGTGCGGAAACGCTTACG ((((((....)))..))), the Tm in series [1] was 38.4 °C. Also, the folding enthalpy in series [2] is -22.6 kcal/mol.
Regarding CGTGGACGGAAACGTACG (((..(((....)))))), in series [1], the Tm turned out to be 36.6 °C. For the same sequence, the folding enthalpy in series [2] is -20.3 kcal/mol.
For CGTGGCGGAAACGCACG (((.(((....)))))) the same measures were 53.7 °C and -26.5 kcal/mol.
With CGTGTCGGAAACGAAACG (((.(((....))).))), in series [1], the Tm came to 47.1 °C. For the same sequence, the folding enthalpy in series [2] is -35.6 kcal/mol.
CGTGTCGGAAACGAACG (((.(((....)))))): the Tm in series [1] was 37.7 °C. Moreover, the folding enthalpy in series [2] is -24.3 kcal/mol.
For the sequence CGTGTTCGGAAACGAACG (((..(((....)))))), in series [1], the Tm came out at 42.1 °C. In addition, in series [2], the folding enthalpy is -8.25 kcal/mol.
As to CGTTAGCGGAAACGCACG (((..(((....)))))), the Tm in series [1] came to 39.8 °C. In addition, the folding enthalpy in series [2] is -18.1 kcal/mol.
For the sequence CGTTCACGGAAACGTACG (((..(((....)))))), the Tm in series [1] came out at 39 °C. Further, the folding enthalpy in series [2] is -15.2 kcal/mol.
With CGTTCGGAAACGAAAACG ((((((....)))..))), in series [1], the Tm came out at 34.9 °C. Further, the folding enthalpy in series [2] was -24.8 kcal/mol.
Regarding CGTTCGGAAACGAAGACG ((((((....)))..))), in series [1], the Tm was 34.9 °C. Further, in series [2], the folding enthalpy is -26.2 kcal/mol.
For CGTTCGGAAACGACCACG ((((((....)))..))) the same measures were 27.3 °C and -8.89 kcal/mol.
In the case of CGTTCGGAAACGAGAACG ((((((....)))..))), the Tm in series [1] was 41.2 °C. Moreover, the folding enthalpy in series [2] is -27.9 kcal/mol.
In the case of CGTTCGGAAACGAGGACG ((((((....)))..))), in series [1], the Tm was determined as 34.7 °C. The folding enthalpy in series [2] is -14.1 kcal/mol.
Take CGTTGCGGAAACGCGACG (((.(((....))).))): the Tm in series [1] was 67.4 °C. Further, the folding enthalpy in series [2] was -30.5 kcal/mol.
Regarding CGTTGGCGGAAACGCACG (((..(((....)))))), in series [1], the Tm stood at 41.1 °C. Besides, in series [2], the folding enthalpy is -14.6 kcal/mol.
For CGTTTCGGAAACGACACG (((.(((....))).))), in that order: 44.8 °C and -29.6 kcal/mol.
As to CGTTTGCGGAAACGCACG (((..(((....)))))), in series [1], the Tm came out at 39.8 °C. The folding enthalpy in series [2] is -10.4 kcal/mol.
Take CTAGCGAAAGCTAG (((((....))))): the Tm in series [1] was determined as 63.2 °C. Besides, in series [2], the folding enthalpy was -19 kcal/mol.
CTCGAGAAATCGAG (((((....))))): the Tm in series [1] stood at 47.9 °C. In addition, in series [2], the folding enthalpy was -21.2 kcal/mol.
CTCGTGAAAACGAG (((((....))))): the Tm in series [1] was 53.5 °C. Besides, in series [2], the folding enthalpy is -21.4 kcal/mol.
Consider CTCTGGAAACAGAG (((((....))))), for which, in series [1], the Tm came to 46.4 °C. Also, the folding enthalpy in series [2] is -19.9 kcal/mol.
Consider CTCTTGAAAAAGAG (((((....))))), for which the Tm in series [1] came to 36.2 °C. The folding enthalpy in series [2] was -10.4 kcal/mol.
CTGAAGAAATTCAG (((((....))))): the Tm in series [1] worked out at 33.4 °C. In addition, the folding enthalpy in series [2] was -12.5 kcal/mol.
CTGACGAAAGTCAG (((((....))))): the Tm in series [1] was 65 °C. Also, the folding enthalpy in series [2] is -29 kcal/mol.
Take CTGGTGAAAACCAG (((((....))))): in series [1], the Tm came to 52.8 °C. Also, in series [2], the folding enthalpy was -20.3 kcal/mol.
CTGTAGAAATACAG (((((....))))): in series [1], the Tm is 39.4 °C. Further, in series [2], the folding enthalpy was -14.5 kcal/mol.
Consider CTTGTGAAAACAAG (((((....))))), for which the Tm in series [1] is 45.2 °C. Also, the folding enthalpy in series [2] is -23.1 kcal/mol.
On to GAAAAAGAAATTTTTC ((((((....)))))), for which the Tm in series [1] came out at 28.1 °C. Further, the folding enthalpy in series [2] was -14.6 kcal/mol.
Turning to GAAAACCGAAAGGTGTTC (((.(((....))).))), the Tm in series [1] is 44.9 °C. For the same sequence, the folding enthalpy in series [2] was -19.9 kcal/mol.
For GAAAACCGAAAGGTTTC (((.(((....)))))), in that order: 44.2 °C and -15.9 kcal/mol.
GAAAACGAAAGTTTGTTC ((((((....)))..))): the Tm in series [1] was 28.4 °C. In series [2], the folding enthalpy was -13.5 kcal/mol.
For GAAAACGGAAACGCTTTC ((((.((....)).)))), in that order: 34.8 °C and -32.4 kcal/mol.
In the case of GAAAAGCGAAAGCTGTTC (((.(((....))).))), in series [1], the Tm was 44.9 °C. Also, the folding enthalpy in series [2] is -18 kcal/mol.
Consider GAAAAGGGAAACCCTTTC ((((.((....)).)))), for which the Tm in series [1] came out at 32.6 °C. For the same sequence, the folding enthalpy in series [2] was -17 kcal/mol.
For GAAAATACGAAAGTATTC (((..(((....)))))), in that order: 27.7 °C and -13.7 kcal/mol.
As to GAAACACGAAAGTGATTC (((.(((....))).))), in series [1], the Tm was determined as 45.5 °C. In addition, the folding enthalpy in series [2] is -29.6 kcal/mol.
Regarding GAAACAGGAAACTGCTTC (((.(((....))).))), the Tm in series [1] came out at 31.6 °C. Further, the folding enthalpy in series [2] was -21.9 kcal/mol.
For the sequence GAAACCCGAAAGGGTTC (((.(((....)))))), in series [1], the Tm is 51.5 °C. Also, the folding enthalpy in series [2] is -10.2 kcal/mol.
For GAAACCGAAAGGTCTTTC ((((((....)))..))), in that order: 32.3 °C and -14 kcal/mol.
For GAAACCGAAAGGTGATTC ((((((....)))..))), in that order: 41.6 °C and -22.4 kcal/mol.
GAAACCGAAAGGTTGTTC ((((((....)))..))): in series [1], the Tm came to 36.8 °C. The folding enthalpy in series [2] was -13.7 kcal/mol.
In the case of GAAACCGAAAGGTTTC ((((((....)))))), the Tm in series [1] was 67.1 °C. Moreover, the folding enthalpy in series [2] was -29.4 kcal/mol.
For the sequence GAAACCGGAAACGGCTTC (((.(((....))).))), in series [1], the Tm amounted to 42 °C. Further, the folding enthalpy in series [2] was -23.6 kcal/mol.
Consider GAAACGAAAGTTTC (((((....))))), for which the Tm in series [1] is 53.4 °C. Moreover, the folding enthalpy in series [2] is -29.1 kcal/mol.
GAAACTGGAAACAGTCTC ((.((((....)))).)): the Tm in series [1] is 28 °C. For the same sequence, in series [2], the folding enthalpy is -15.5 kcal/mol.
For GAAAGAGAAATCTTTC ((((((....)))))) the same measures were 36.8 °C and -18.2 kcal/mol.
For GAAAGAGGAAACTCTTTC (((((((....))))))) the same measures were 51.2 °C and -37.8 kcal/mol.
GAAAGCCGAAAGGCGTTC (((.(((....))).))): the Tm in series [1] stood at 52.3 °C. In addition, in series [2], the folding enthalpy was -12.3 kcal/mol.
For GAAAGCGAAAGCTCCTTC ((((((....)))..))), in series [1], the Tm worked out at 31.4 °C. Besides, the folding enthalpy in series [2] is -10.2 kcal/mol.
On to GAAAGCGAAAGCTCGTTC ((((((....)))..))), for which, in series [1], the Tm was determined as 25.9 °C. Also, the folding enthalpy in series [2] is -9.57 kcal/mol.
With GAAAGCGAAAGCTCTTC ((((((....))).))), the Tm in series [1] was 44.3 °C. Besides, in series [2], the folding enthalpy was -17.9 kcal/mol.
For GAAAGCGAAAGCTGGTTC ((((((....)))..))) the same measures were 29.3 °C and -9.59 kcal/mol.
Turning to GAAAGCGGAAACGCTTCC (.(((((....))))).), the Tm in series [1] was 41.4 °C. In series [2], the folding enthalpy is -12.3 kcal/mol.
For GAAAGCGGAAACGCTTTC (((((((....))))))), in that order: 65.5 °C and -41 kcal/mol.
In the case of GAAAGGACGAAAGTCTTC (((..(((....)))))), the Tm in series [1] is 24.9 °C. In addition, the folding enthalpy in series [2] is -11.8 kcal/mol.
For GAAAGGCGAAAGCCTTC (((.(((....)))))), in that order: 49.6 °C and -10.4 kcal/mol.
Turning to GAAATCGGAAACGATTTC (((((((....))))))), the Tm in series [1] was 59.5 °C. In series [2], the folding enthalpy is -42.9 kcal/mol.
For GAAATGGGAAACCATTCC (.(((((....))))).), in series [1], the Tm was found to be 31 °C. In series [2], the folding enthalpy is -14.8 kcal/mol.
